Measured values published in ChEMBL document CHEMBL5608194, “Novel neuroprotective 5,6-dihydropyrido[2',1':2,3]imidazo[4,5-c]quinoline derivatives acting through cholinesterase inhibition and CB2 signaling modulation” (Eur J Med Chem, 2024).
The source made the active and inactive calls. The calls are words filed in the database; no cut-off is given here.

Key:
SH-SY5Y [1] = assay: Potentiation of MPP+ induced toxicity in human SH-SY5Y cells assessed as increase in cell death at 10 uM; format: cell-based
Outline: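 Neuron-like SH-SY5Y co-treated for 24 h with 5 mM MPP+, compound and CB2 inverse agonist AM630 or antagonist SR144528 at 0.1, 1 or 10 μM; CB2 ligands also tested alone and with MPP+; cell death read-out; triplicates on three independent days.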

SH-SY5Y [2] = assay: Cytotoxicity against human SH-SY5Y cells at 10 uM; format: toxicity, cell-based
Outline: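 SH-SY5Y differentiated to neuron-like phenotype with 10 μM all-trans retinoic acid for 48 h, 20 000 cells/well, then exposed to compound for 72 h (DMSO ≤0.5 %). Propidium iodide exclusion fluorescence; dead-cell proportion expressed relative to Triton X-100 (1 %, 1 min) lysed control.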

SH-SY5Y [3] = assay: Neuroprotective activity against ATRA-differentiated and 3-NPA induced cell death in human SH-SY5Y cells assessed as cell death at 1 uM incubated for 48 hrs by propidium iodide staining based fluorescence assay (reference value: 100%); format: functional
Outline: (§1)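 ATRA-differentiated SH-SY5Y co-treated with compound and 20 mM 3-nitropropionic acid for 48 h; cell death by propidium iodide fluorescence, 3-NPA-treated signal set to 100 %.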

SH-SY5Y [4] = assay: Neuroprotective activity against ATRA-differentiated and MPP+ induced cell death in human SH-SY5Y cells assessed as cell death at 0.1 uM incubated for 24 hrs by propidium iodide staining based fluorescence assay (reference value: 100%); format: functional
Outline: (§2)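 ATRA-differentiated SH-SY5Y co-treated with compound and 5 mM MPP+ for 24 h; cell death by propidium iodide fluorescence, MPP+-treated signal set to 100 %.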

SH-SY5Y [5] = assay: Neuroprotective activity against ATRA-differentiated and 3-NPA induced cell death in human SH-SY5Y cells assessed as cell death at 0.1 uM incubated for 48 hrs by propidium iodide staining based fluorescence assay (reference value: 100%); format: functional; outline: as §1
SH-SY5Y [6] = assay: Neuroprotective activity against ATRA-differentiated and 3-NPA induced cell death in human SH-SY5Y cells assessed as cell death at 10 uM incubated for 48 hrs by propidium iodide staining based fluorescence assay (reference value: 100%); format: functional; outline: as §1
SH-SY5Y [7] = assay: Neuroprotective activity against ATRA-differentiated and MPP+ induced cell death in human SH-SY5Y cells assessed as cell death at 1 uM incubated for 24 hrs by propidium iodide staining based fluorescence assay (reference value: 100%); format: functional; outline: as §2
SH-SY5Y [8] = assay: Neuroprotective activity against ATRA-differentiated and MPP+ induced cell death in human SH-SY5Y cells assessed as cell death at 10 uM incubated for 24 hrs by propidium iodide staining based fluorescence assay (reference value: 100%); format: functional; outline: as §2
SH-SY5Y [9] = assay: Cytotoxicity against human SH-SY5Y cells assessed as cell death at 10 uM incubated for 72 hrs by propidium iodide staining based fluorescence assay; format: toxicity
Outline: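 SH-SY5Y differentiated to neuron-like phenotype with 10 μM all-trans retinoic acid for 48 h, 20 000 cells/well. Compounds from DMSO stocks (DMSO ≤0.5 %) added, then 72 h exposure. Control wells lysed with 1 % Triton X-100 for 1 min, then all wells stained with propidium iodide for fluorescence read-out. Dead-cell proportion expressed relative to Triton X-100-treated control.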

[10] = Selectivity index, ratio of IC50 for electric eel AChE to IC50 for equine serum BChE
Outline: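 Ratio of IC50 values from modified Ellman spectrophotometric assays with electric eel AChE and equine serum BChE. Each used enzyme at 0.2 U/mL final, acetylthiocholine or butyrylthiocholine at 40 μM, and DTNB at 100 μM. Inhibitors were dissolved in DMSO, diluted in water, and tested at five concentrations in triplicate. IC50 came from regression of v0/vi against inhibitor concentration.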

Cholinesterase = Cholinesterase (Equus caballus, UniProt P81908); assay: Inhibition of equine serum BChE using butyrylthiocholine as substrate by Ellman's method
Chain of Cholinesterase (P81908 whole entry): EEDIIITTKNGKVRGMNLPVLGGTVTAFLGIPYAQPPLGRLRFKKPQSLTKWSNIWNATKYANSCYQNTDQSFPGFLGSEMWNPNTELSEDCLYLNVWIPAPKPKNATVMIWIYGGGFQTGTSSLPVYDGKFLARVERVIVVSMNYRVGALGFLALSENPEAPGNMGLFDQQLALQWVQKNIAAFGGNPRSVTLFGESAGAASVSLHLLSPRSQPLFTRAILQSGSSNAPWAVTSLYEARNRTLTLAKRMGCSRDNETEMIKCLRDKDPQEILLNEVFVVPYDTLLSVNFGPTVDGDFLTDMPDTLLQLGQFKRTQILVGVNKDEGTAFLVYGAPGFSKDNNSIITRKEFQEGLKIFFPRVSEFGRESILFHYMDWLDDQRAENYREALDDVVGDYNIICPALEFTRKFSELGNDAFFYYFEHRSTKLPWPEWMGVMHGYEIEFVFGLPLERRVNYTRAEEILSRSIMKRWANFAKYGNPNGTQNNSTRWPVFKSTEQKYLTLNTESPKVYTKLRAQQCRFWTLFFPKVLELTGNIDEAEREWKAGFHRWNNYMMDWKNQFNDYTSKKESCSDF
Outline: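 Equine serum BChE (0.2 U/mL final) with 40 μM butyrylthiocholine and 100 μM DTNB, modified Ellman spectrophotometry; compounds from DMSO diluted in water, five inhibitor concentrations; IC50 from regression of v0/vi versus inhibitor concentration; triplicate.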

SH-SY5Y [11] = assay: Inhibition of MPP+ induced mitochondrial superoxide radical production in human SH-SY5Y cells at 10 uM incubated for 24 hrs by MitoSOX staining based microplate reader assay (reference value: 100%); format: functional
Outline: (§3)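 Neuron-like SH-SY5Y (20 000 cells/well) co-treated with 5 mM MPP+ and compound for 24 h; plates centrifuged, medium replaced by 5 μM MitoSOX in HBSS, 30 min at 37 °C, fluorescence 500/580 nm; MPP+ signal set to 100 %; triplicates on at least four independent days.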

SH-SY5Y [12] = assay: Neuroprotective activity against ATRA-differentiated and MPP+ induced cell death in human SH-SY5Y cells assessed as cell death at 10 uM by LDH release assay (reference value: 100%); format: functional
Outline: (§4)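 ATRA-differentiated SH-SY5Y co-treated with 5 mM MPP+ and compound; cell death by commercial LDH release kit; MPP+ value set to 100 %; triplicates on at least three independent days.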

SH-SY5Y [13] = assay: Inhibition of MPP+ induced superoxide radical production in human SH-SY5Y cells at 10 uM incubated for 24 hrs by microplate reader assay (reference value: 100%); format: functional
Outline: (§5)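 Neuron-like SH-SY5Y co-treated with 5 mM MPP+ and compound for 24 h; centrifuged at 500 × g, medium replaced with 10 μM dihydroethidium in PBS for 30 min, fluorescence 500/580 nm; MPP+ signal set to 100 %; triplicates on at least four independent days.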

SH-SY5Y [14] = assay: Inhibition of MPP+ induced mitochondrial depolarization in human SH-SY5Y cells at 0.1 uM incubated for 2 hrs by JC10 staining based confocal laser scanning microscopy; format: functional
Outline: (§6)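 ATRA-differentiated SH-SY5Y co-treated with 5 mM MPP+ and compound for 2 h; mitochondrial membrane potential by JC10 ratiometric red/green signal (plate) and confocal imaging of JC10-stained cells (50 000 cells/well slides); DMSO control set to 100 %; triplicates on three independent days.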

Acetylcholinesterase = Acetylcholinesterase (Electrophorus electricus, UniProt O42275); assay: Inhibition of electric eel AChE using acetylthiocholine as substrate by Ellman's method
Chain of Acetylcholinesterase (O42275 whole entry): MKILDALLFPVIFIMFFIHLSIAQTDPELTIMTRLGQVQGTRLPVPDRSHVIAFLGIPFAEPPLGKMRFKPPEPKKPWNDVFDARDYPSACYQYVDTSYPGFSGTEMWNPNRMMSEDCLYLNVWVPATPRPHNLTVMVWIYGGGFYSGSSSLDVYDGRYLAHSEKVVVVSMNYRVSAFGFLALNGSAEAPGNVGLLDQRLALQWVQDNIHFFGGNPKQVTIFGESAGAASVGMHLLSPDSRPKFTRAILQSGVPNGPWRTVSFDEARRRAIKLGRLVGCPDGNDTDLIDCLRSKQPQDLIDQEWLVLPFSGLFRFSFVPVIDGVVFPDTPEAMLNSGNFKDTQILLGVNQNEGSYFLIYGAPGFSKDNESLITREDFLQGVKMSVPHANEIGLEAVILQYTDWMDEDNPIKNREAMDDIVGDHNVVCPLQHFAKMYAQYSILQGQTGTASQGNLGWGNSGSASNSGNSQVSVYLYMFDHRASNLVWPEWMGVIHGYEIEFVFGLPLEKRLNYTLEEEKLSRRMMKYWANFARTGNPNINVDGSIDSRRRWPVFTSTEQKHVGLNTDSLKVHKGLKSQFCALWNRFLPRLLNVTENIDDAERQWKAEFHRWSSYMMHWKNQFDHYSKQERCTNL

SH-SY5Y [15] = assay: Neuroprotective activity against MPP+ induced cell death in human SH-SY5Y cells assessed as cell death at 10 uM by YOPRO-1 staining based assay; format: functional
Outline: (§7)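 Neuron-like SH-SY5Y co-treated with compound and 5 mM MPP+ for 24 h; centrifuged at 500 × g, medium replaced by 1 μM YO-PRO1 in PBS for 15 min at room temperature; fluorescence 488/530 nm; MPP+ signal set to 100 %; triplicates on at least three independent days.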

SH-SY5Y [16] = assay: Inhibition of MPP+ induced mitochondrial depolarization in human SH-SY5Y cells at 1 uM incubated for 2 hrs by JC10 staining based confocal laser scanning microscopy; format: functional; outline: as §6
SH-SY5Y [17] = assay: Neuroprotective activity against MPP+ induced cell death in human SH-SY5Y cells assessed as cell death at 10 uM incubated for 24 hrs by Cas-3, 7 staining based assay; format: functional
Outline: (§8)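 Caspase-3/7 activation with Ac-DEVD-AFC substrate after 24 h co-treatment of neuron-like SH-SY5Y with compound and 5 mM MPP+; MPP+ signal set to 100 %; triplicates on at least three independent days.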

SH-SY5Y [18] = assay: Neuroprotective activity against ATRA-differentiated and MPP+ induced cell death in human SH-SY5Y cells assessed as cell death at 1 uM by LDH release assay (reference value: 100%); format: functional; outline: as §4
SH-SY5Y [19] = assay: Neuroprotective activity against MPP+ induced cell death in human SH-SY5Y cells assessed as cell death at 1 uM by YOPRO-1 staining based assay; format: functional; outline: as §7
SH-SY5Y [20] = assay: Inhibition of MPP+ induced mitochondrial superoxide radical production in human SH-SY5Y cells at 0.1 to 10 uM incubated for 24 hrs by MitoSOX staining based microplate reader assay; format: functional, cell-based; conditions: dose 0.1-10 µM; outline: as §3
SH-SY5Y [21] = assay: Neuroprotective activity against MPP+ induced cell death in human SH-SY5Y cells assessed as cell death at 1 uM incubated for 24 hrs by Cas-3, 7 staining based assay; format: functional; outline: as §8
SH-SY5Y [22] = assay: Inhibition of MPP+ induced superoxide radical production in human SH-SY5Y cells at 1 uM incubated for 24 hrs by microplate reader assay (reference value: 100%); format: functional; outline: as §5

| Compound | Activity (SH-SY5Y [3]) | Activity (SH-SY5Y [4]) | Activity (SH-SY5Y [5]) | Activity (SH-SY5Y [6]) | Activity (SH-SY5Y [7]) | Activity (SH-SY5Y [8]) | Activity (SH-SY5Y [9]) | also measured |
| --- | --- | --- | --- | --- | --- | --- | --- | --- |
| Cc1ccc(Cn2nc(C(=O)N[C@@H]3C(C)(C)[C@@H]4CC[C@@]3(C)C4)cc2-c2ccc(Cl)c(C)c2)cc1 |  |  |  |  |  |  |  | Activity (SH-SY5Y [1]): Toxic; Activity (SH-SY5Y [2]): Non-Toxic |
| c1ccc2c(c1)NC1(CCCC1)c1c-2nc2ccccn12 | 57.7% | 63.9% | 67.7% | 54.5% | 28.2% | 42.6% | 10.1% |  |
| Brc1ccc2nc3c(n2c1)C1(CCCCCC1)Nc1ccccc1-3 | 81.4% | 56.5% | 90.7% | 73.5% | 43.5% | 96.4% | 13.5% |  |
| c1ccc2c(c1)NC1(CCCCCC1)c1c-2nc2ccccn12 | 69.9% | 45.8% | 74% | 69% | 28.6% | 73.6% | 10.4% |  |
| Cc1cccn2c3c(nc12)-c1ccccc1NC3(C)C | 69.9% | 79.6% | 96.6% | 56.4% | 48.6% | 70.8% | 11% |  |
| Cc1cccn2c3c(nc12)-c1ccccc1NC31CCCCC1 | 66.1% | 77.7% | 76.6% | 61.8% | 44.4% | 45.6% | 9.2% |  |
| Cc1ccn2c3c(nc2c1)-c1ccccc1NC31CCCC1 | 59% | 73.1% | 86.9% | 48.6% | 31.9% | 68.9% | 10.4% |  |
| Cc1cccn2c3c(nc12)-c1ccccc1NC31CCCC1 | 65.3% | 86.7% | 79.2% | 60.5% | 48% | 52.8% | 8.2% |  |
| Cc1cccn2c3c(nc12)-c1ccccc1NC31CCCCCC1 | 71% | 67.2% | 83.8% | 60.3% | 38.8% | 91.4% | 9.3% |  |
| Cc1ccn2c3c(nc2c1)-c1ccccc1NC3(C)C | 62.4% | 65.7% | 86.2% | 52.9% | 46.1% | 59.7% | 13% |  |
| COc1ccc(C(=O)c2c(C)n(CCN3CCOCC3)c3cc(I)ccc23)cc1 |  |  |  |  |  |  |  | Activity (SH-SY5Y [1]): > 12%; Activity (SH-SY5Y [2]): Toxic |
| Cc1cccn2c3c(nc12)-c1ccccc1NC31CCC(C)CC1 (configuration not stated) | 65% | 91.8% | 86% | 64.5% | 53% | 94% | 9% |  |
| CC(=O)N[C@@H](CS)C(=O)O [ACETYLCYSTEINE] | 80.8% |  | 95.5% | 37% |  |  |  |  |
| CC1CCC2(CC1)Nc1ccccc1-c1nc3ccccn3c12 (configuration not stated) | 64.2% | 67.6% | 82.3% | 64.5% | 33.6% | 97.3% | 12% |  |
| Brc1ccc2nc3c(n2c1)C1(CCCCC1)Nc1ccccc1-3 | 88.4% | 94.8% | 97.7% | 59.5% | 56.5% | 33.9% | 12.3% | Ratio IC50 [10]: 1.02; IC50 (Cholinesterase): 19.6 µM; inhibition at 10 µM (SH-SY5Y [11]): 58.8%; Activity (SH-SY5Y [12]): 64.7%; inhibition at 10 µM (SH-SY5Y [13]): 65.6%; inhibition at 0.1 µM (SH-SY5Y [14]): 91.7%; IC50 (Acetylcholinesterase): 20 µM; Activity (SH-SY5Y [15]): 58%; inhibition at 1 µM (SH-SY5Y [16]): 100%; Activity (SH-SY5Y [17]): 55.8% |
| Cc1ccn2c3c(nc2c1)-c1ccccc1NC31CCCCC1 | 62.6% | 60.8% | 75.5% | 55.2% | 38.2% | 75% | 11.4% | Activity (SH-SY5Y [18]): 65.4%; Ratio IC50 [10]: 1.57; IC50 (Cholinesterase): 10.4 µM; Activity (SH-SY5Y [19]): 58.1%; inhibition (SH-SY5Y [20]): inactive; inhibition at 0.1 µM (SH-SY5Y [14]): 78.7%; IC50 (Acetylcholinesterase): 16.4 µM; Activity (SH-SY5Y [21]): 52.6%; inhibition at 1 µM (SH-SY5Y [16]): 100%; inhibition at 1 µM (SH-SY5Y [22]): 67.1% |
| CC1CCC2(CC1)Nc1ccccc1-c1nc3ccc(Br)cn3c12 (configuration not stated) | 71.3% | 74.2% | 92.1% | 64% | 52.3% | 126.5% | 9.3% |  |
| Cc1ccn2c3c(nc2c1)-c1ccccc1NC31CCC(C)CC1 (configuration not stated) | 66.8% | 61.6% | 82.4% | 67% | 38.4% | 105.9% | 10.9% |  |
